# Activity calls are given as the source filed them. No cut-off for these calls is given here.
# What was measured:
# [1] = species: Mus musculus; assay: Inhibition of hedgehog signaling pathway in mouse Shh Light2 cells harboring Gli2 plasmid assessed as reduction in Gli2-mediated transcriptional activity by luciferase reporter gene assay; assay type: cell-based
# [2] = species: Mus musculus; assay: Inhibition of hedgehog signaling pathway in mouse NIH/3T3 cells assessed as downregulation of Shh-induced ptch1 mRNA expression levels at 300 nM after 36 hrs by RT-qPCR analysis; assay type: cell-based
# Method in brief: (§1)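 NIH-3T3 or C3H10T1/2 cells treated as indicated for 36 h, then collected for RT-qPCR of Gli1 and ptch1 mRNA. Data given as mean ± SD.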
# [3] = species: Mus musculus; assay: Inhibition of hedgehog signaling pathway in mouse C3H10T1/2 cells assessed as downregulation of Shh-induced ptch1 mRNA expression levels at 300 nM after 36 hrs by RT-qPCR analysis; assay type: cell-based; method in brief: as §1
# [4] = species: Mus musculus; assay: Inhibition of hedgehog signaling pathway in mouse NIH/3T3 cells harboring sufu shRNA assessed as downregulation of Gli1 mRNA expression at 300 nM by RT-qPCR analysis; assay type: cell-based
# [5] = species: Mus musculus; assay: Inhibition of hedgehog signaling pathway in mouse NIH/3T3 cells harboring sufu shRNA assessed as downregulation of ptch1 mRNA expression at 300 nM by RT-qPCR analysis; assay type: cell-based
# [6] = target: Bromodomain-containing protein 4 (Homo sapiens) (UniProt O60885); assay: Inhibition of BRD4 (unknown origin) at 10 uM
# [7] = species: Mus musculus; assay: Inhibition of hedgehog signaling pathway in mouse NIH/3T3 cells assessed as reduction in edogenous expression of Gli1 protein by immunoblot analysis; assay type: cell-based
# Method in brief: (§2)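 NIH-3T3 cells cultured in 10% FBS were exposed to compound at various concentrations for 24 h. Endogenous Gli1 and Gli2 detected by Western blot.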
# [8] = species: Mus musculus; assay: Inhibition of hedgehog signaling pathway in mouse NIH/3T3 cells assessed as reduction in edogenous expression of Gli2 protein by immunoblot analysis; assay type: cell-based; method in brief: as §2
# [9] = species: Mus musculus; assay: Inhibition of hedgehog signaling pathway in mouse NIH/3T3 cells hoarboring Gli1 plasmid assessed as reduction in ectopic expression of Gli1 protein at 50 to 1000 nM by immunoblot analysis; assay type: cell-based
# [10] = species: Mus musculus; assay: Inhibition of hedgehog signaling pathway in mouse NIH/3T3 cells hoarboring Gli2 plasmid assessed as reduction in ectopic expression of Gli2 protein at 50 to 1000 nM by immunoblot analysis; assay type: cell-based
# [11] = species: Mus musculus; assay: Inhibition of hedgehog signaling pathway in mouse Light2 cells harboring wild type Smo after 36 hrs by Gli luciferase activity; assay type: cell-based
# Method in brief: (§3)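 Light II cells (NIH-3T3 stably carrying Gli-responsive firefly luciferase and Renilla vector) transfected with wild-type, D473H or W535L Smo plasmid. Exposed to compound for 36 h, then dual luciferase assay with firefly/Renilla normalization. IC50 derived and given as mean ± SD.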
# [12] = species: Mus musculus; assay: Inhibition of hedgehog signaling pathway in mouse Light2 cells harboring Smo D473H mutant after 36 hrs by Gli luciferase activity; assay type: cell-based; method in brief: as §3
# [13] = tested on: Medulloblastoma cell; assay: Antiproliferative activity against mouse Ptch+/- p53-/- medulloblastoma cells assessed as reduction in cell proliferation after 72 hrs by MTS assay; assay type: functional, cell-based
# Method in brief: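 Tumor cells obtained from ptch+/−;p53−/− medulloblastoma allografts by mechanical mincing and collagenase digestion. Cultured in Neurobasal A with B-27, EGF 20 ng/mL, bFGF 20 ng/mL, nonessential amino acids and N-acetylcysteine 60 μg/mL. Exposed to compounds for 72 h, then proliferation read by MTS assay. Data given as mean ± SD.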
# [14] = species: Mus musculus; assay: Inhibition of hedgehog signaling pathway in mouse Ptch+/- p53-/- medulloblastoma cells assessed as reduction in GLI1 mRNA expression at 3 uM by RT-qPCR analysis
# Method in brief: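 ptch+/−;p53−/− medulloblastoma cells kept in Neurobasal A/B-27 medium with EGF and bFGF, then treated. Gli1 and ptch1 mRNA measured by RT-qPCR. Data given as mean ± SD.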
# [15] = tested on: Mus musculus; assay: Downregulation of Gli1 mRNA expression level in athymic nude mouse implanted with mouse Ptch+/- p53-/- medulloblastoma cells at 25 to 50 mg/kg, ip bid for 15 consecutive days measured after 4 hrs of last dosage by RT-qPCR analysis; assay type: functional, organism-based
# Method in brief: (§4)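 Same allograft model (n = 5), dosed ip twice daily for 15 days in 0.5% methylcellulose/0.2% Tween-80 suspension. Tumors harvested 4 h after the last dose. Gli1 and ptch1 mRNA quantified by RT-qPCR. Data given as mean ± SD.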
# [16] = tested on: Mus musculus; assay: Downregulation of ptch1 mRNA expression level in athymic nude mouse implanted with mouse Ptch+/- p53-/- medulloblastoma cells at 25 to 50 mg/kg, ip bid for 15 consecutive days measured after 4 hrs of last dosage by RT-qPCR analysis; assay type: functional, organism-based; method in brief: as §4
# [17] = tested on: Medulloblastoma cell; assay: Induction of apoptosis in mouse Ptch+/- p53-/- medulloblastoma cells implanted in athymic nude mouse at 25 to 50 mg/kg, ip bid for 15 consecutive days by TUNEL assay; assay type: functional, organism-based
# Method in brief: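 Apoptosis in subcutaneous ptch+/−;p53−/− medulloblastoma allografts in nude mice (n = 5), dosed ip twice daily for 15 days. Tumor sections stained by TUNEL and apoptotic cells imaged at 60×.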
smiles,measurement,setting,value
COc1ccc(CN2C[C@@H]3CN(S(=O)(=O)c4ccc(Cl)cc4)CC[C@@H]3Oc3c(NC(=O)C4CC4)cccc3C2=O)cc1 (racemic),inhibition,[1],Dose-dependent effect
same,inhibition,[2],Active
same,inhibition,[3],Active
same,inhibition,[4],Active
same,inhibition,[5],Active
same,inhibition,[6],inactive
same,inhibition,[7],Dose-dependent effect
same,inhibition,[8],Dose-dependent effect
same,inhibition,[9],Active
same,inhibition,[10],Active
same,inhibition,[11],Dose-dependent effect
same,inhibition,[12],Dose-dependent effect
same,Activity,[13],Dose-dependent effect
same,inhibition,[14],Active
same,Activity,[15],Active
same,Activity,[16],Active
same,Activity,[17],Active
